Holding throughout (type): cell-based
Data set [1] addresses T1, NADPH oxidase 4 (Homo sapiens) (UniProt Q9NPH5).
T1 sequence (whole entry): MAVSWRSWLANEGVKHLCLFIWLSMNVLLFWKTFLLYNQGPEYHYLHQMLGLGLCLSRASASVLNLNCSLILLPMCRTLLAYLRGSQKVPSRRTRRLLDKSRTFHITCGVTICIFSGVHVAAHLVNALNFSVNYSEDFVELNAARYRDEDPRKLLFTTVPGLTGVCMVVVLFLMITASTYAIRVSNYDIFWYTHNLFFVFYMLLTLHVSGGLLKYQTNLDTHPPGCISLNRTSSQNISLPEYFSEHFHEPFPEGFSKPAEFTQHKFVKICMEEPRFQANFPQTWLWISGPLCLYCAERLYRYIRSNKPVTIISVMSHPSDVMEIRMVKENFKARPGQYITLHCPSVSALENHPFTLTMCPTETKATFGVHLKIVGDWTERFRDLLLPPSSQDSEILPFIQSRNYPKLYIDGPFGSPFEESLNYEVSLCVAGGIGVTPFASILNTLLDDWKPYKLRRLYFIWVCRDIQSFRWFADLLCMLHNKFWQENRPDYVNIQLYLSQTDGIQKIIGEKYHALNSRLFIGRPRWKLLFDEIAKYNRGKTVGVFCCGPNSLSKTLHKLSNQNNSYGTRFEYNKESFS
Put plainly: Inhibition of NOX4 expressed in HEK293 FS cells at 10 uM assessed as H2O2 production by H2O2/Tyr/LPO assay. In short, it runs like this:
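Primary screen at 10 μM in the H2O2/Tyr/LPO cellular assay. HEK 293 FS cells overexpress NOX4. The LPO enzyme forms fluorescent o,o'-dityrosine from L-tyrosine and H2O2, detected by spectrofluorometric plate reader. Inhibition expressed relative to DPI.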

The target in a further data set is T2, NADPH oxidase 4 (Homo sapiens, UniProt Q9NPH5).
T2 sequence (Q9NPH5 whole entry): T1 sequence (whole entry)
The data set is described as follows: Inhibition of NOX4 expressed in HEK293 FS cells assessed as H2O2 production by H2O2/Tyr/LPO assay. Summed up:
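Cell-based H2O2/Tyr/LPO assay in free-style HEK 293 F cells transfected to overexpress constitutively H2O2-producing NOX4. NOX4-generated H2O2 drives LPO conversion of L-tyrosine to fluorescent o,o'-dityrosine, read on a spectrofluorometric plate reader. IC50 estimated from an eight-point curve, 1/2 dilution series from 10 to 0.078 μM.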

The nature of data set [2]: Cytotoxicity against human free style HEK293 cells after 72 hrs. The note with it: FreeStyle HEK293 cells. In short, it runs like this: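 Luminescent cell viability kit read-out; cells exposed to 10 μM compound for 72 h. Values expressed as percentage of live cells.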
Data set [3] has as its target T1, NADPH oxidase 4 (Homo sapiens). The data set is described as follows: Inhibition of NOX4 expressed in HEK293 FS cells at 10 uM assessed as H2O2 production by H2O2/Tyr/LPO assay substituted with 3 uM H2O2. The settings on record: values are per cent of control. In short, it runs like this: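 Redox-activity counter-screen: transfected cells replaced by 3 μM H2O2 in the H2O2/Tyr/LPO read-out (LPO plus L-tyrosine giving fluorescent dityrosine). Compounds at 10 μM final, to detect breakdown of H2O2 independent of NOX4.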

Consider `C=CCN(CC=C)C(=S)/N=C1\C(=O)Nc2cc(C)c(O)c(C)c21`, for which the inhibition (in general, the drop in the measured response relative to a control, in per cent) in data set [1] stood at 100%.
As for `O=C(O)c1cc(NCc2ccccc2O)ccc1O`, the inhibition in data set [1] was 89%. Also, the IC50 (commonly the concentration at which inhibition is half-maximal) on NADPH oxidase 4 came to 960 nM. The same compound had a cytotoxicity at 72 h in data set [2] of 102%. Moreover, the % inhibition of H2O2 signal (cell-free redox counter-screen) in data set [3] amounted to 5.35%.
As to `COc1cc(CCNC(=O)C(=O)Nc2cccc(N)c2)ccc1O`, the inhibition in data set [1] is 104%. The IC50 at NADPH oxidase 4 came to 1300 nM. Besides, the cytotoxicity at 72 h in data set [2] was determined as 82.4%. In data set [3], the % inhibition of H2O2 signal (cell-free redox counter-screen) was -3.3%.
On to `Nc1cccc(Nc2ncnc3c2sc2ccc(N)cc23)c1`, for which, in data set [1], the inhibition turned out to be 98%. Moreover, the IC50 on NADPH oxidase 4 was found to be 240 nM. Further, the cytotoxicity at 72 h in data set [2] was determined as 106%. Besides, the % inhibition of H2O2 signal (cell-free redox counter-screen) in data set [3] is 17.9%.
Turning to `COc1cc(/C=C2\C(=O)Nc3ccc(NC(C)=O)cc32)ccc1O`, the inhibition in data set [1] is 104%. Besides, the IC50 on NADPH oxidase 4 amounted to 1400 nM. In data set [2], this compound displayed a cytotoxicity at 72 h of 112%. Moreover, in data set [3], the % inhibition of H2O2 signal (cell-free redox counter-screen) is -5.16%.
With `O=C(NCCc1ccc(O)c(O)c1)C(=O)Nc1cccc([N+](=O)[O-])c1`, in data set [1], the inhibition worked out at 104%. Moreover, the IC50 on NADPH oxidase 4 came out at 1640 nM. Moreover, the cytotoxicity at 72 h in data set [2] amounted to 74.9%. Further, the % inhibition of H2O2 signal (cell-free redox counter-screen) in data set [3] was -3.5%.
Turning to `O=c1c2cc(O)c(O)cc2c2cc(O)c(O)cc2n1Cc1ccccc1S(=O)(=O)c1ccccc1`, the inhibition in data set [1] is 95%. In addition, the IC50 at NADPH oxidase 4 was 1580 nM. The cytotoxicity at 72 h in data set [2] is 113%. Moreover, the % inhibition of H2O2 signal (cell-free redox counter-screen) in data set [3] is -1.05%.
Take `O=c1c(O[C@H]2O[C@H](CO)[C@@H](O)[C@H](O)[C@H]2O)c(-c2ccc(O)c(O)c2)oc2cc(O)cc(O)c12` [MIQUELIANIN]: the inhibition in data set [1] is 105%. For the same compound, the % inhibition of H2O2 signal (cell-free redox counter-screen) in data set [3] is -1.86%.
With `O=c1c2cc(O)c(O)cc2c2cc(O)c(O)cc2n1Cc1ccc([N+](=O)[O-])cc1`, the inhibition in data set [1] is 93%. The IC50 on NADPH oxidase 4 is 1580 nM. This compound also returned a cytotoxicity at 72 h in data set [2] of 108%. Besides, the % inhibition of H2O2 signal (cell-free redox counter-screen) in data set [3] was -6.11%.
For `CC(C)c1cc(/C=C2\C(=O)Nc3ccccc32)cc(C(C)C)c1O`, in data set [1], the inhibition worked out at 102%. Moreover, the IC50 at NADPH oxidase 4 turned out to be 630 nM. Also, the cytotoxicity at 72 h in data set [2] is 18.7%. The % inhibition of H2O2 signal (cell-free redox counter-screen) in data set [3] is -0.88%.
As to `O=C(N/N=C/c1ccc(O)c(O)c1)C(=O)N/N=C/c1ccc(O)c(O)c1`, the inhibition in data set [1] worked out at 105%. For the same compound, the IC50 on NADPH oxidase 4 is 1160 nM. Moreover, in data set [2], the cytotoxicity at 72 h amounted to 99.5%. In addition, in data set [3], the % inhibition of H2O2 signal (cell-free redox counter-screen) came out at 7.6%.
`O=c1c2cc(O)c(O)cc2c2cc(O)c(O)cc2n1Cc1cc([N+](=O)[O-])ccc1O`: the inhibition in data set [1] is 104%. For the same compound, the IC50 on NADPH oxidase 4 was 170 nM. In data set [2], the cytotoxicity at 72 h was 90.6%. Also, the % inhibition of H2O2 signal (cell-free redox counter-screen) in data set [3] is -4.8%.
Regarding `O=C1Nc2ccc([N+](=O)[O-])cc2/C1=C/c1ccc(O)c(O)c1`, the inhibition in data set [1] amounted to 102%. Also, the IC50 on NADPH oxidase 4 was 1130 nM. The cytotoxicity at 72 h in data set [2] was 123%. Also, the % inhibition of H2O2 signal (cell-free redox counter-screen) in data set [3] is 0.39%.
For `O=c1c2cc(O)c(O)cc2c2cc(O)c(O)cc2n1Cc1cccc([N+](=O)[O-])c1`, the inhibition in data set [1] stood at 101%. Further, at NADPH oxidase 4, the IC50 turned out to be 260 nM. For the same compound, in data set [2], the cytotoxicity at 72 h came to 112%. For the same compound, the % inhibition of H2O2 signal (cell-free redox counter-screen) in data set [3] was -4.9%.
In the case of `COc1cc(O)cc2oc(-c3ccc(O)c(O)c3)c(O)c(=O)c12`, the inhibition in data set [1] amounted to 100%. The IC50 at NADPH oxidase 4 was determined as 740 nM. The cytotoxicity at 72 h in data set [2] came out at 121%. Further, in data set [3], the % inhibition of H2O2 signal (cell-free redox counter-screen) was found to be 3.17%.
With `O=C(N/N=C/c1cccc(O)c1O)C(=O)N/N=C/c1cccc(O)c1O`, in data set [1], the inhibition was determined as 103%. Also, the IC50 on NADPH oxidase 4 came out at 910 nM. The same compound showed a cytotoxicity at 72 h in data set [2] of 67.2%. The % inhibition of H2O2 signal (cell-free redox counter-screen) in data set [3] is -4.58%.
`Nc1ccc(Nc2ncnc3c2sc2ccc(N)cc23)cc1`: the inhibition in data set [1] was 101%. The IC50 at NADPH oxidase 4 was 1070 nM. The cytotoxicity at 72 h in data set [2] was 60.5%. For the same compound, the % inhibition of H2O2 signal (cell-free redox counter-screen) in data set [3] was -2.78%.
Take `COC(=O)c1cc(NCc2ccccc2O)ccc1O`: the inhibition in data set [1] amounted to 91%. Moreover, the IC50 on NADPH oxidase 4 stood at 1270 nM. This compound also came in with a cytotoxicity at 72 h in data set [2] of 106%. For the same compound, the % inhibition of H2O2 signal (cell-free redox counter-screen) in data set [3] was 3.83%.
`C=CCN(CC=C)C(=S)N=C1C(=O)Nc2cc(C)c(O)c(C)c21`: on NADPH oxidase 4, the IC50 is 1000 nM. The compound also yielded a cytotoxicity at 72 h in data set [2] of 97.8%.
As to `N#Cc1ccccc1Cn1c(=O)c2cc(O)c(O)cc2c2cc(O)c(O)cc21`, the inhibition in data set [1] worked out at 97%. The IC50 at NADPH oxidase 4 came out at 590 nM. The compound also yielded a cytotoxicity at 72 h in data set [2] of 108%. Further, the % inhibition of H2O2 signal (cell-free redox counter-screen) in data set [3] was 4.8%.
Turning to `O=c1cc(-c2ccc(O)cc2)oc2cc(O)cc(O)c12` [APIGENIN], in data set [1], the inhibition was found to be 105%. Also, the IC50 on NADPH oxidase 4 came to 1130 nM. In addition, the cytotoxicity at 72 h in data set [2] stood at 108%. Further, the % inhibition of H2O2 signal (cell-free redox counter-screen) in data set [3] was -1.2%.
For the compound `O=c1cc(-c2ccc(O)c(O)c2)oc2cc(O)cc(O)c12` [LUTEOLIN], the inhibition in data set [1] turned out to be 106%. Further, on NADPH oxidase 4, the IC50 came to 850 nM. This compound also showed a cytotoxicity at 72 h in data set [2] of 110%.
As for `COc1cc(O)c2c(=O)c(OC)c(-c3ccc(O)c(O)c3)oc2c1`, the inhibition in data set [1] was 88%. The concentration for half-maximal inhibition (IC50) at NADPH oxidase 4 was 1020 nM.
Consider `O=C(O)c1cc(NCc2cc(O)ccc2O)ccc1O` [LAVENDUSTIN C], for which the inhibition in data set [1] was 82%. The IC50 at NADPH oxidase 4 turned out to be 1340 nM. Further, the cytotoxicity at 72 h in data set [2] was found to be 88.7%. For the same compound, the % inhibition of H2O2 signal (cell-free redox counter-screen) in data set [3] is 72.4%.
In the case of `O=c1c(O)c(-c2ccc(O)c(O)c2)oc2cc(O)cc(O)c12` [QUERCETIN], the inhibition in data set [1] is 94%. At NADPH oxidase 4, the IC50 was found to be 680 nM. The same compound displayed a cytotoxicity at 72 h in data set [2] of 102%.
Turning to `O=c1c(O)c(-c2ccc(O)cc2)oc2cc(O)cc(O)c12` [KAEMPFEROL], the inhibition in data set [1] is 105%. Moreover, the IC50 at NADPH oxidase 4 was 1200 nM. In data set [2], the cytotoxicity at 72 h is 119%. The % inhibition of H2O2 signal (cell-free redox counter-screen) in data set [3] amounted to 2.09%.

Values taken from ChEMBL document CHEMBL1240523, “Small-molecule inhibitors of NADPH oxidase 4” (J Med Chem, 2010).
